Laboratory results taken from article PMC4811700 (European journal of medicinal chemistry, 2016).
Values belong to the molecule of their own block, whether it stands above or below them.

Assays:
[1] = molecular target: Mcl-1 (Homo sapiens, UniProt Q07820); assay: Fluorescence polarization competition assay; type: binding; settings: for change in experimental free energy of binding to Mcl-1: relative to the preceding compound in the series 3b, 3a, 3bi, 3bl; for binding affinity to Mcl-1 in vitro: data not shown
Sequence of Mcl-1 (Q07820 172-327): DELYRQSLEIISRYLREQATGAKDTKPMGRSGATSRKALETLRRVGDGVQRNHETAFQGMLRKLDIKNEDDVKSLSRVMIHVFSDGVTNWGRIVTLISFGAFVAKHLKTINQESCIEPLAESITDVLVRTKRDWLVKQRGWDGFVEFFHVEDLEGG

[2] = molecular target: Mcl-1^172-327 (Homo sapiens, UniProt Q07820); assay: NMR 1H,15N-HSQC with 15N-labeled Mcl-1; type: binding; settings: 131 μM 15N-labeled Mcl-1, 182 μM compound
Sequence of Mcl-1^172-327 (Q07820 172-327): as above
Procedure, shortened: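 2D 1H,15N-fast HSQC collected at 25 °C, 800 MHz, with and without compound. Buffer: 20 mM HEPES pH 6.8, 50 mM NaCl, 3 mM DTT, 20% D2O, 5% d6-DMSO. Backbone amide shift changes monitored.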

change in experimental free energy of binding to Mcl-1 [1]: -2.1 kcal/mol
SMILES: O=C(O)c1cc(S(=O)(=O)Nc2ccc(Br)cc2)c2ccccc2c1O [Compound 3a, 4-(N-(4-bromophenyl)sulfamoyl)-1-hydroxy-2-naphthoic acid]

interaction with Mcl-1 by HSQC chemical shift perturbation [2]: direct interaction
SMILES: CC(C)CN(c1ccc(OC(C)C)cc1)S(=O)(=O)c1cc(C(=O)O)c(O)c2ccccc12 [Compound 3ba, 1-Hydroxy-4-(N-isobutyl-N-(4-isopropoxyphenyl)sulfamoyl)-2-naphthoic acid]

change in experimental free energy of binding to Mcl-1 [1]: -1.9 kcal/mol
SMILES: Cc1cc(Oc2ccc(NS(=O)(=O)c3cc(C(=O)O)c(O)c4ccccc34)cc2)cc(C)c1Cl [Compound 3bi, 4-(N-(4-(4-Chloro-3,5-dimethylphenoxy)phenyl)sulfamoyl)-1-hydroxy-2-naphthoic acid]

change in experimental free energy of binding to Mcl-1 [1]: -0.8 kcal/mol
SMILES: Cc1cc(Oc2ccc(N(Cc3ccccc3)S(=O)(=O)c3cc(C(=O)O)c(O)c4ccccc34)cc2)cc(C)c1Cl [Compound 3bl, 4-(N-Benzyl-N-(4-(4-chloro-3,5-dimethylphenoxy)phenyl)sulfamoyl)-1-hydroxy-2-naphthoic acid]

fold improvement in Mcl-1 inhibitory activity ([1]; relative to unsubstituted benzylic amine derivative 3c): 8 fold
SMILES: O=C(O)c1cc(S(=O)(=O)NCC2CCCCC2)c2ccccc2c1O [Compound 3g, 4-(N-(Cyclohexylmethyl)sulfamoyl)-1-hydroxy-2-naphthoic acid]

Further lines, the molecule ahead of its results:

SMILES: COc1c(C(=O)O)cc(S(=O)(=O)N(CC(C)C)c2ccc(Br)cc2)c2ccccc12 [Compound 12, 4-(N-(4-Bromophenyl)-N-isobutylsulfamoyl)-1-methoxy-2-naphthoic acid]
fold reduction in Mcl-1 activity ([1]; methylation of hydroxyl group, relative to 3ca): ~40 fold

SMILES: COC(=O)c1cc(S(=O)(=O)N(CC(C)C)c2ccc(OC(C)C)cc2)c2ccccc2c1O [Compound 13, Methyl 1-hydroxy-4-(N-isobutyl-N-(4-isopropoxyphenyl)sulfamoyl)-2-naphthoate]
binding affinity to Mcl-1 in vitro [1]: no binding affinity

SMILES: CC(=O)OCOC(=O)c1cc(S(=O)(=O)N(CC(C)C)c2ccc(OC(C)C)cc2)c2ccccc2c1O [Compound 14, Acetoxymethyl 1-hydroxy-4-(N-isobutyl-N-(4-isopropoxyphenyl)sulfamoyl)-2-naphthoate]
binding affinity to Mcl-1 in vitro [1]: no binding affinity
